Positions count from the first letter of the chain named.
Experiments:
Experiment in all cases: PEP
Type in all cases: biochemical
[1] = biological target: T1, Therminator II polymerase (Thermococcus sp., UniProt Q56366, A485L/D141A/E143A/Y409V); conditions: for Incorporation bias (analog IC50/HOMedUTP IC50): Therminator II
T1 sequence (Q56366 1-775 D141A/E143A/Y409V/A485L): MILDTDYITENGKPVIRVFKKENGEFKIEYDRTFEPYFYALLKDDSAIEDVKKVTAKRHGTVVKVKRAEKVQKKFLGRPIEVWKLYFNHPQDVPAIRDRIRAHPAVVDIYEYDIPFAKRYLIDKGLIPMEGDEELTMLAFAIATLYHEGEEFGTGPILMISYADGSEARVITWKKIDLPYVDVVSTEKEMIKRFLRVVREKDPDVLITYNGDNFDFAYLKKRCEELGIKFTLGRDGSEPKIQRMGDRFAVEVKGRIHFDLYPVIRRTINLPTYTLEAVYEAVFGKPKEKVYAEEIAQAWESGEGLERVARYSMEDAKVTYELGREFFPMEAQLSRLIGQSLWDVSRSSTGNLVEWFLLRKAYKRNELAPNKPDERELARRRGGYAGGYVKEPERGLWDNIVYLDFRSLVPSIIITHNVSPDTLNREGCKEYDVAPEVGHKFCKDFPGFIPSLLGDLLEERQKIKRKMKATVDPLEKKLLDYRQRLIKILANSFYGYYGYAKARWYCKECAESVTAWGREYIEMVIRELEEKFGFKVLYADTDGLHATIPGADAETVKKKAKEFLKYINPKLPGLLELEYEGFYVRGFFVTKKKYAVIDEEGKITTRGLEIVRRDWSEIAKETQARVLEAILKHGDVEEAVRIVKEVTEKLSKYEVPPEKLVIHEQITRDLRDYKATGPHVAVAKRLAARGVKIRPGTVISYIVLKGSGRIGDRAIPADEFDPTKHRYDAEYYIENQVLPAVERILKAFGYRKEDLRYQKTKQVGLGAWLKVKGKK
Summary of the method: (§1)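 Polymerase end-point assay for single-base incorporation. 5 nM BODIPY-FL-labelled primer-1 was hybridised to 40 nM oligoTemplate-4, with the interrogation base complementary to dU. Absence of a +1 band on the 377 gel image at 100 μM counts as not active. IC50 was averaged from triplicates ± 1 SD. Incorporation bias is the analog IC50 divided by the natural-nucleotide (HOMedUTP) IC50.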

[2] = biological target: T2, Therminator polymerase (Thermococcus sp., UniProt Q56366, A485L/D141A/E143A); conditions: for Incorporation bias (analog IC50/HOMedUTP IC50): Therminator
T2 sequence (Q56366 1-775 D141A/E143A/A485L): T1 sequence (Q56366 1-775 D141A/E143A/Y409V/A485L) with V409Y
Summary of the method: as §1

[3] = biological target: T3, DeepVent(exo^−) polymerase (Pyrococcus sp., UniProt Q51334, D141A/DEL493-1029/E143A); conditions: for Incorporation bias (analog IC50/HOMedUTP IC50): DeepVent(exo^−)
T3 sequence (Q51334 with tags, fused parts or gaps D141A/E143A/DEL493-1029): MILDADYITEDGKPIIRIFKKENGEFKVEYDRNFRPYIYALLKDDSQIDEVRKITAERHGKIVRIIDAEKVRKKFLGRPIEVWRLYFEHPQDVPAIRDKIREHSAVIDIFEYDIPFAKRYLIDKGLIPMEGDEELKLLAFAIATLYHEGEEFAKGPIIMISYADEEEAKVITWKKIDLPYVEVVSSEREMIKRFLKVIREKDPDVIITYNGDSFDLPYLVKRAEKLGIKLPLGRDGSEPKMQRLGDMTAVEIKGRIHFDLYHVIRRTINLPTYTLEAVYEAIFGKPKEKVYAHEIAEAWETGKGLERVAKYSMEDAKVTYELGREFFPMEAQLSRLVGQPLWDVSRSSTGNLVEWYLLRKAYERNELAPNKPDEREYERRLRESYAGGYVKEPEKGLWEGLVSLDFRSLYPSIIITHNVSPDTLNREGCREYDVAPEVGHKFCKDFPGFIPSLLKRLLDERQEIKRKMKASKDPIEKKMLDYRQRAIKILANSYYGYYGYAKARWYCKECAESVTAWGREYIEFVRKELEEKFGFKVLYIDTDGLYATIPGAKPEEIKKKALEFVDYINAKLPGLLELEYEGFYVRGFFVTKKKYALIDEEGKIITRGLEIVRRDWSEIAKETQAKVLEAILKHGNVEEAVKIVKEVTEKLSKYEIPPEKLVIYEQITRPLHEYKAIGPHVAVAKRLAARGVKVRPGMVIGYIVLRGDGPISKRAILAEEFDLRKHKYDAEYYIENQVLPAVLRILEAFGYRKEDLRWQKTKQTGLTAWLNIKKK
Summary of the method: as §1

SMILES	IC50 [1] [nM]	Incorporation bias (analog IC50/HOMedUTP IC50) [1]	Incorporation bias (analog IC50/HOMedUTP IC50) [2]	IC50 [3] [nM]	Incorporation bias (analog IC50/HOMedUTP IC50) [3]	IC50 [2] [nM]
CC(OCc1cn([C@H]2C[C@H](O)[C@@H](COP(=O)(O)OP(=O)(O)OP(=O)(O)O)O2)c(=O)[nH]c1=O)c1ccccc1[N+](=O)[O-] (mixture of isomers) [dU.II, 5-[1-(2-Nitrophenyl)ethyloxy]methyl-2'-deoxyuridine-5’-triphosphate]	14 ± 1	1.9	1.0	17 ± 1	6.3	
CC(C)C(OCc1cn([C@H]2C[C@H](O)[C@@H](COP(=O)(O)OP(=O)(O)OP(=O)(O)O)O2)c(=O)[nH]c1=O)c1ccccc1[N+](=O)[O-] (mixture of isomers) [dU.III, 5-[1-(2-Nitrophenyl)-2-methyl-propyloxy]methyl-2'-deoxyuridine-5’-triphosphate]	140 ± 10	20	1.4	220 ± 20	80	
O=c1[nH]c(=O)n([C@H]2C[C@H](O)[C@@H](COP(=O)(O)OP(=O)(O)OP(=O)(O)O)O2)cc1COCc1ccccc1[N+](=O)[O-] [dU.I, 5-(2-Nitrobenzyloxy)methyl-2'-deoxyuridine-5’-triphosphate]	5.7 ± 0.4	0.8	1.1	4.9 ± 1	1.8	1.8 ± 0.1

— PMC3064798 (Nucleic Acids Research, 2011)
